Assay results of several laboratories.
Compare with care: the assays were run in different laboratories.
Target: Mitogen-activated protein kinase 1 (MAPK1, Homo sapiens, UniProt P28482)

Compound | effect on | technique | concentration | remaining binding [%]
Nc1ncc2c(n1)-c1c([nH]c3ccc(C#CC4CC4)cc13)CCCC2 | binding | competition with immobilised ligand | 1 µM | 100
Cn1nc(C(F)(F)F)cc1-c1cnc(N2CCc3cc(S(=O)(=O)Nc4c(F)cc(Cl)cc4F)cc(N4CCCC4=O)c32)nc1 | cell-free assay | competition with immobilised ligand | 1 µM | 100
CNC(=O)[C@@H]1CC[C@@H](n2c(-c3ccc4cnccc4c3)nc3ccc(C(=O)NCc4cccc(C(N)=O)c4)cc32)C1 | binding | competition with immobilised ligand | 1 µM | 91
Cc1cnc(Nc2ccc(C(=O)N3CCC(N4CCCC4)CC3)cc2)nc1-c1cc2ccccc2s1 | binding | competition with immobilised ligand | 1 µM | 100
C=CC(=O)N1CCC(C(=O)NCC(=O)N2CCN(c3nc(-c4cnc(N)nc4C(F)F)nc(N4CCOCC4)n3)CC2)CC1 | binding | competition with immobilised ligand | 1 µM | 98
O=C(c1ccc(Nc2ncc(Cl)c(-c3cc4ccccc4s3)n2)cc1)N1CCC(N2CCCC2)CC1 | binding | competition with immobilised ligand | 1 µM | 100
COc1cnc(Nc2cccc(S(N)(=O)=O)c2)nc1N1CCN(c2ccccc2)C(=O)C1 | binding | competition with immobilised ligand | 1 µM | 100
CN(C)c1nccc(-c2cnc3ncccn23)n1 | binding | – | 1 µM | 81
O=C(NCCCN1CCOCC1)c1ccc(Nc2nccc(-c3cc4ccccc4s3)n2)cc1 | binding | competition with immobilised ligand | 1 µM | 89
CN(C)c1ncc(F)c(-c2cnn3ncccc23)n1 | binding | – | 1 µM | 82
C[C@H](c1cccc(C#N)c1)n1cc(Cl)cc(C(N)=O)c1=N | cell-free assay | competition with immobilised ligand | 1 µM | 93
CN(c1nccc(-c2cnn3ncccc23)n1)C1CC1 | binding | – | 1 µM | 100
CO[C@@H](C)c1c(Nc2ccc([C@H](N(C)C(=O)C3CCS(=O)(=O)CC3)C(F)(F)F)cc2)cnc2cc(Cl)nn12 | cell-free assay | competition with immobilised ligand | 1 µM | 100
N[C@H]1CCN(c2nccc(-c3cnn4ncccc34)n2)C1 | binding | – | 1 µM | 100
CCCOc1ccc([C@H]2[C@H](C(=O)O)[C@@H](c3ccc4c(c3)OCO4)CN2CC(=O)Nc2c(CC)cccc2CC)cc1 | cell-free assay | competition with immobilised ligand | 1 µM | 100
Cc1cnn2ncc(-c3ccnc(N(C)C)n3)c2c1 | binding | – | 1 µM | 100
Cn1nc(C(=O)NCc2ccc(C(=O)O)cc2)cc1-c1ccc2[nH]ccc2c1 | cell-free assay | competition with immobilised ligand | 0.1 µM | 94
O=C(Nc1c[nH]nc1C(=O)NC1CCNCC1)c1cc(F)cc(F)c1 | binding | competition with immobilised ligand | 1 µM | 100
C[C@@H]1CCN(c2nccc(-c3cnn4ncccc34)n2)C1 | binding | – | 1 µM | 88
Cc1c(C(=O)O)cc(-c2ccc(C3CCNCC3)cc2)c2ccc(-c3ccc(C(F)(F)F)cc3)cc12 | binding | competition with immobilised ligand | 1 µM | 100
F[C@@H]1CCN(c2nccc(-c3cnn4ncccc34)n2)C1 | binding | – | 1 µM | 100
FC(F)(F)c1ccc2c(c1)nc(-c1cccnc1)n2C1CC1 | cell-free assay | competition with immobilised ligand | 1 µM | 100
